Source: ChEMBL document CHEMBL2401679, “Synthesis and on-target antibacterial activity of novel 3-elongated arylalkoxybenzamide derivatives as inhibitors of the bacterial cell division protein FtsZ” (2013)
Values after ≈ are worked out from the molar mass of the structure shown. Active and inactive are the calls of the source. The calls are words filed in the database; no cut-off is given here.

What was measured:
Streptococcus pyogenes = test: Antibacterial activity against penicillin-susceptible Streptococcus pyogenes after 24 hrs by broth microdilution method; format: functional
In short: (§1)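 MIC by broth microdilution following the NCCLS standard method. Test strains were penicillin-susceptible: B. subtilis ATCC9372, S. aureus ATCC25923, S. pneumoniae ATCC49619 and Streptococcus pyogenes PS.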

Streptococcus pneumoniae = test: Antibacterial activity against penicillin-susceptible Streptococcus pneumoniae ATCC 49619 after 24 hrs by broth microdilution method; format: functional; conditions: ATCC 49619, 24 h; in short: as §1
Staphylococcus aureus [1] = test: Antibacterial activity against penicillin-resistant Staphylococcus aureus clinical isolate after 24 hrs by broth microdilution method; format: functional
In short: (§2)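 MIC by standard broth microdilution following NCCLS recommendations. S. aureus ATCC29213 is a […] strain. The S. aureus PR strain is a penicillin-resistant clinical isolate that has not been characterized. The MIC was taken as the in vitro antibacterial activity value.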

Staphylococcus aureus [2] = test: Antibacterial activity against penicillin-susceptible Staphylococcus aureus ATCC 25923 after 24 hrs by broth microdilution method; format: functional; conditions: ATCC 25923, 24 h; in short: as §1
Staphylococcus aureus [3] = test: Antibacterial activity against […] Staphylococcus aureus ATCC 29213 after 24 hrs by broth microdilution method; format: functional; conditions: ATCC 29213, 24 h; in short: as §2
Bacillus subtilis [4] = test: Antibacterial activity against penicillin-susceptible Bacillus subtilis ATCC 9372 after 24 hrs by broth microdilution method; format: functional; conditions: ATCC 9372, 24 h; in short: as §1
Staphylococcus aureus [5] = test: Inhibition of cell division in penicillin-susceptible Staphylococcus aureus ATCC 25923 assessed as lowest concentration required to ballooning after 5 hrs by phase-contrast light microscopy analysis; format: functional
In short: (§3)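 Cell morphology of B. subtilis ATCC9372 or S. aureus ATCC25923 was examined by phase-contrast light microscopy. The value recorded is the lowest compound concentration at which B. subtilis filamentation or S. aureus ballooning appeared. This is taken as on-target cell division inhibition.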

Bacillus subtilis [6] = test: Inhibition of cell division in penicillin-susceptible Bacillus subtilis ATCC 9372 assessed as lowest concentration required to filamentation after 5 hrs by phase-contrast light microscopy analysis; format: functional; in short: as §3
Staphylococcus aureus [7] = test: Ratio of compound MIC to 3-MBA MIC for penicillin-resistant Staphylococcus aureus clinical isolate; format: functional
Staphylococcus aureus [8] = test: Ratio of compound MIC to 3-MBA MIC for penicillin-susceptible Staphylococcus aureus ATCC 25923; format: functional
Staphylococcus aureus [9] = test: Inhibition of cell division in penicillin-susceptible Staphylococcus aureus ATCC 25923 at 2048 to 4096 ug/ml after 5 hrs by phase-contrast light microscopy analysis; format: functional, organism-based
Bacillus subtilis [10] = test: Ratio of compound MIC to 3-MBA MIC for penicillin-susceptible Bacillus subtilis ATCC 9372; format: functional
Bacillus subtilis [11] = test: Inhibition of cell division in penicillin-susceptible Bacillus subtilis ATCC 9372 at 2048 to 4096 ug/ml after 5 hrs by phase-contrast light microscopy analysis; format: functional, organism-based
Bacillus subtilis [12] = test: Ratio of compound to 3-MBA for inhibition of cell division in penicillin-susceptible Bacillus subtilis ATCC 9372; format: functional

Row | Compound | MIC (Streptococcus pyogenes) [µg/mL] | MIC (Streptococcus pneumoniae) [µg/mL] | MIC (Staphylococcus aureus [1]) [µg/mL] | MIC (Staphylococcus aureus [2]) [µg/mL] | MIC (Staphylococcus aureus [3]) [µg/mL] | MIC (Bacillus subtilis [4]) [µg/mL] | INH (Staphylococcus aureus [5]) [µg/mL] | INH (Bacillus subtilis [6]) [µg/mL] | Ratio (Staphylococcus aureus [7]) | Ratio (Staphylococcus aureus [8]) | inhibition (Staphylococcus aureus [9]) | Ratio (Bacillus subtilis [10]) | inhibition (Bacillus subtilis [11]) | Ratio (Bacillus subtilis [12])
1 | NC(=O)c1cccc(OCCCCOc2ccc(Cl)cc2)c1 | > 128 | > 128 | > 128 | 1020 (≈ 3200 µM) | > 128 | 0.5 (≈ 1.56 µM) | 256 | 0.25 |  |  |  |  |  | 
2 | NC(=O)c1cccc(OCCCCOc2ccccc2)c1 | > 128 | 128 (≈ 449 µM) | > 128 | 1020 (≈ 3590 µM) | > 128 | 64 (≈ 224 µM) | 512 | 32 |  |  |  |  |  | 
3 | NC(=O)c1cccc(OCCCBr)c1 | > 128 | > 128 | 128 (≈ 496 µM) | 64 (≈ 248 µM) | 64 (≈ 248 µM) | 128 (≈ 496 µM) | 32 | 128 |  |  |  |  |  | 
4 | NC(=O)c1cccc(OCCCCCl)c1 | > 128 | > 128 | 8 (≈ 35.1 µM) | 8 (≈ 35.1 µM) | 8 (≈ 35.1 µM) | 32 (≈ 141 µM) | 32 | 16 | 512 | 256 |  |  |  | 
5 | COc1ccc(OCCCCOc2cccc(C(N)=O)c2)cc1 | > 128 | > 128 | > 128 | 4100 (≈ 13000 µM) | > 128 | 1020 (≈ 3250 µM) |  | 32 |  |  | inactive |  |  | 
6 | NC(=O)c1cccc(OCCCCn2ccnc2)c1 | > 128 | > 128 | > 128 | 256 (≈ 987 µM) | > 128 | 128 (≈ 494 µM) | 128 | 128 |  |  |  |  |  | 
7 | NC(=O)c1cccc(OCCCSc2nc3ccccc3[nH]2)c1 | > 128 | > 128 | > 128 | 1020 (≈ 3130 µM) | > 128 | 16 (≈ 48.9 µM) | 512 | 4 |  |  |  |  |  | 
8 | CCOCCCCCOc1cccc(C(N)=O)c1 | > 128 | > 128 | 64 (≈ 255 µM) | 64 (≈ 255 µM) | 64 (≈ 255 µM) | 64 (≈ 255 µM) | 128 | 64 |  |  |  |  |  | 
9 | NC(=O)c1cccc(OCCCCCBr)c1 | > 128 | > 128 | 32 (≈ 112 µM) | 32 (≈ 112 µM) | 16 (≈ 55.9 µM) | 64 (≈ 224 µM) | 64 | 32 |  |  |  |  |  | 
10 | NC(=O)c1cccc(OCCSc2nc3ccccc3s2)c1 | > 128 | > 128 | > 128 | 2050 (≈ 6200 µM) | > 128 | 32 (≈ 96.8 µM) | 1024 | 16 |  |  |  |  |  | 
11 | NC(=O)c1cccc(OCCCCOc2ccc([N+](=O)[O-])cc2)c1 | > 128 | > 128 | > 128 | 1020 (≈ 3100 µM) | > 128 | 32 (≈ 96.9 µM) | 512 | 32 |  |  |  |  |  | 
12 | CCCOCCCCCOc1cccc(C(N)=O)c1 | > 128 | > 128 | 32 (≈ 121 µM) | 16 (≈ 60.3 µM) | 32 (≈ 121 µM) | 32 (≈ 121 µM) | 32 | 8 |  |  |  |  |  | 
13 | NC(=O)c1cccc(OCCCCBr)c1 | > 128 | > 128 | 8 (≈ 29.4 µM) | 8 (≈ 29.4 µM) | 8 (≈ 29.4 µM) | 16 (≈ 58.8 µM) | 8 | 8 | 512 | 256 |  | 256 |  | 
14 | Cc1nc2ccccc2n1CCCCOc1cccc(C(N)=O)c1 | > 128 | > 128 | > 128 | 1020 (≈ 3170 µM) | > 128 | 1020 (≈ 3170 µM) |  |  |  |  | inactive |  | inactive | 
15 | NC(=O)c1cccc(OCCCn2cncn2)c1 | > 128 | > 128 | > 128 | 2050 (≈ 8320 µM) | > 128 | 32 (≈ 130 µM) | 1024 | 16 |  |  |  |  |  | 
16 | NC(=O)c1cccc(OCCCCSc2nc3ccccc3s2)c1 | > 128 | > 128 | > 128 | 1020 (≈ 2860 µM) | > 128 | 128 (≈ 357 µM) | 512 | 128 |  |  |  |  |  | 
17 | NC(=O)c1cccc(OCCCCCCCl)c1 | > 128 | > 128 | 32 (≈ 125 µM) | 32 (≈ 125 µM) | 64 (≈ 250 µM) | 16 (≈ 62.6 µM) | 32 | 4 |  |  |  | 256 |  | 128
18 | NC(=O)c1cccc(OCCCCl)c1 | > 128 | > 128 | 64 (≈ 300 µM) | 64 (≈ 300 µM) | 64 (≈ 300 µM) | 128 (≈ 599 µM) | 64 | 64 |  |  |  |  |  | 
19 | CCCCOCCCCCOc1cccc(C(N)=O)c1 | > 128 | > 128 | 8 (≈ 28.6 µM) | 8 (≈ 28.6 µM) | 4 (≈ 14.3 µM) | 8 (≈ 28.6 µM) | 16 | 8 |  | 256 |  | 512 |  | 
20 | NC(=O)c1cccc(O)c1 | > 128 | > 128 | 4100 (≈ 29900 µM) | 4100 (≈ 29900 µM) | 4100 (≈ 29900 µM) | 512 (≈ 3730 µM) | 4096 | 4096 |  |  |  |  |  | 
21 | NC(=O)c1cccc(OCCCCCCl)c1 | > 128 | > 128 | 32 (≈ 132 µM) | 32 (≈ 132 µM) | 32 (≈ 132 µM) | 64 (≈ 265 µM) | 32 | 32 |  |  |  |  |  | 
22 | NC(=O)c1cccc(OCCBr)c1 | > 128 | > 128 | 128 (≈ 524 µM) | 64 (≈ 262 µM) | 128 (≈ 524 µM) | 128 (≈ 524 µM) | 16 | 64 |  |  |  |  |  | 
23 | COc1cccc(C(N)=O)c1 | > 128 | > 128 | 4100 (≈ 27100 µM) | 2050 (≈ 13500 µM) | 2050 (≈ 13500 µM) | 4100 (≈ 27100 µM) |  | 512 |  |  | inactive |  |  | 
24 | NC(=O)c1cccc(OCCCOc2ccc(Cl)cc2)c1 | > 128 | > 128 | > 128 | 1020 (≈ 3350 µM) | > 128 | 16 (≈ 52.3 µM) | 512 | 4 |  |  |  |  |  | 
25 | NC(=O)c1cccc(OCCCOc2ccc([N+](=O)[O-])cc2)c1 | > 128 | > 128 | > 128 | 1020 (≈ 3240 µM) | > 128 | 4 (≈ 12.6 µM) | 512 | 4 |  |  |  |  |  | 
26 | NC(=O)c1cccc(OCCCOc2ccccc2)c1 | > 128 | > 128 | > 128 | 1020 (≈ 3770 µM) | > 128 | 32 (≈ 118 µM) | 1024 | 8 |  |  |  |  |  | 
27 | NC(=O)c1cccc(OCCCSc2nc3ccccc3s2)c1 | > 128 | > 128 | > 128 | 512 (≈ 1490 µM) | > 128 | 512 (≈ 1490 µM) | 256 | 512 |  |  |  |  |  | 
28 | NC(=O)c1cccc(OCCCCCCBr)c1 | > 128 | > 128 | 64 (≈ 213 µM) | 64 (≈ 213 µM) | 64 (≈ 213 µM) | 32 (≈ 107 µM) | 64 | 16 |  |  |  |  |  | 
29 | COc1ccc(OCCCOc2cccc(C(N)=O)c2)cc1 | > 128 | > 128 | > 128 | 1020 (≈ 3400 µM) | > 128 | 1020 (≈ 3400 µM) | 512 | 1024 |  |  |  |  |  | 
30 | NC(=O)c1cccc(OCCCCn2cncn2)c1 | > 128 | > 128 | > 128 | 1020 (≈ 3930 µM) | > 128 | 1020 (≈ 3930 µM) | 1024 |  |  |  |  |  | inactive | 
